Experiments:
[1] = system: Muscle tissue; experiment: Biodistribution in muscle of C57BL/6J mouse harboring mouse B16-Bl6 cells at 9 to 12 MBq, iv after 2 hrs by PET analysis; format: ADME, organism-based; settings: in vivo
Method in brief: (§1)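 Ex vivo dissection in B16Bl6-bearing C57BL/6J mice (3x10⁵ cells s.c. right shoulder), done at day 10 or 14 after implantation. The ¹⁸F tracer was given i.v. at 9-12 MBq. Mice were killed by CO₂ at 1, 2 or 3 h. Tumor, organs and tissues were excised, weighed and gamma-counted, then decay-corrected and expressed as %ID/g. n=3-6 per group; mean ± SD.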

[2] = Stability of the compound in eyes of C57BL/6J mouse harboring mouse B16-Bl6 cells assessed as unchanged drug level at 18 MBq, iv after 1 hr; format: ADME, organism-based, Eye; settings: read-out: Stability
Method in brief: (§2)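 Metabolite analysis in six B16Bl6 tumour-bearing mice given 18 MBq iv, killed at 30 min, 1 h or 2 h. Plasma (centrifuged) and bladder urine were injected directly. Pooled tumours, eyes and livers were homogenized in MeOH/NH₄OH 99.8:0.2, centrifuged, filtered and concentrated. Samples ran on radio-HPLC (C18, MeOH/H₂O/NH₄OH gradient) in duplicate; result is % unchanged tracer of total radioactivity.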

[3] = system: Mus musculus; experiment: Biodistribution in tumor of C57BL/6J mouse harboring mouse B16-Bl6 cells at 8 to 12 MBq, iv after 1 hr by PET analysis; format: ADME, organism-based, Neoplasm; settings: in vivo
Method in brief: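 Static whole-body PET at 1 h after tail-vein injection of [18F]tracer (9-12 MBq/0.15 mL) in C57BL/6J mice carrying subcutaneous B16Bl6 shoulder tumours (3x10⁵ cells), imaged day 10 or 14. Mice under ketamine/xylazine ip. 25 min acquisition, OSEM reconstruction. ROI % ID/g = counts/g/min ÷ injected dose; ratios = tumour % ID/g ÷ organ % ID/g. n=2-8; mean ± SD.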

[4] = system: Bone; experiment: Biodistribution in bones of C57BL/6J mouse harboring mouse B16-Bl6 cells at 9 to 12 MBq, iv after 3 hrs by PET analysis; format: ADME, organism-based, Bone element; settings: in vivo; method in brief: as §1
[5] = Ratio of drug level in tumor to blood in C57BL/6J mouse harboring mouse B16-Bl6 cells at 9 to 12 MBq, iv after 1 hr by PET analysis; format: ADME, organism-based
Method in brief: (§3)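 Ex vivo biodistribution. C57BL/6J mice bearing subcutaneous B16Bl6 tumours (3x10⁵ cells, shoulder), day 10 or 14, received [18F]tracer iv (9-12 MBq). They were killed by CO₂ at 1, 2 or 3 h. Tumours and organs were excised, weighed and gamma-counted. Results are decay-corrected % ID/g; ratios are tumour over tissue. n=3-6 per group; mean ± SD.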

[6] = Stability of the compound in tumor of C57BL/6J mouse harboring mouse B16-Bl6 cells assessed as unchanged drug level at 18 MBq, iv after 2 hrs; format: ADME, organism-based, Neoplasm; settings: read-out: Stability; method in brief: as §2
[7] = system: Mus musculus; experiment: Biodistribution in tumor of C57BL/6J mouse harboring mouse B16-Bl6 cells at 9 to 12 MBq, iv after 2 hrs by PET analysis; format: ADME, organism-based, Neoplasm; settings: in vivo; method in brief: as §3
[8] = system: Zone of skin; experiment: Biodistribution in skin of C57BL/6J mouse harboring mouse B16-Bl6 cells at 9 to 12 MBq, iv after 3 hrs by PET analysis; format: ADME, organism-based; settings: in vivo; method in brief: as §1
[9] = system: Mus musculus; experiment: Biodistribution in colon and feces of C57BL/6J mouse harboring mouse B16-Bl6 cells at 9 to 12 MBq, iv after 3 hrs by PET analysis; format: ADME, organism-based; settings: in vivo; method in brief: as §1
[10] = Stability of the compound in eyes of C57BL/6J mouse harboring mouse B16-Bl6 cells assessed as unchanged drug level at 18 MBq, iv after 2 hrs; format: ADME, organism-based, Eye; settings: read-out: Stability; method in brief: as §2
[11] = system: Liver; experiment: Biodistribution in liver of C57BL/6J mouse harboring mouse B16-Bl6 cells at 9 to 12 MBq, iv after 3 hrs by PET analysis; format: ADME, organism-based; settings: in vivo; method in brief: as §1
[12] = Stability of the compound in tumor of C57BL/6J mouse harboring mouse B16-Bl6 cells assessed as unchanged drug level at 18 MBq, iv after 30 mins; format: ADME, organism-based, Neoplasm; settings: read-out: Stability
[13] = Stability of the compound in liver of C57BL/6J mouse harboring mouse B16-Bl6 cells assessed as unchanged drug level at 18 MBq, iv after 1 hr; format: ADME, organism-based; settings: read-out: Stability; method in brief: as §2
[14] = Stability of the compound in urine of C57BL/6J mouse harboring mouse B16-Bl6 cells assessed as unchanged drug level at 18 MBq, iv after 1 hr; format: ADME, organism-based; settings: read-out: Stability; method in brief: as §2
[15] = system: Lung; experiment: Biodistribution in lung of C57BL/6J mouse harboring mouse B16-Bl6 cells at 9 to 12 MBq, iv after 3 hrs by PET analysis; format: ADME, organism-based; settings: in vivo; method in brief: as §1
[16] = system: Zone of skin; experiment: Biodistribution in skin of C57BL/6J mouse harboring mouse B16-Bl6 cells at 9 to 12 MBq, iv after 1 hr by PET analysis; format: ADME, organism-based; settings: in vivo; method in brief: as §1
[17] = Stability of the compound in urine of C57BL/6J mouse harboring mouse B16-Bl6 cells assessed as unchanged drug level at 18 MBq, iv after 2 hrs; format: ADME, organism-based; settings: in vivo; method in brief: as §2
[18] = system: Blood; experiment: Stability of the compound in blood of C57BL/6J mouse harboring mouse B16-Bl6 cells assessed as unchanged drug level at 18 MBq, iv after 2 hrs; format: ADME, organism-based; settings: in vivo; method in brief: as §2
[19] = system: Liver; experiment: Stability of the compound in liver of C57BL/6J mouse harboring mouse B16-Bl6 cells assessed as unchanged drug level at 18 MBq, iv after 2 hrs; format: ADME, organism-based; settings: in vivo; method in brief: as §2
[20] = system: Blood; experiment: Biodistribution in blood of C57BL/6J mouse harboring mouse B16-Bl6 cells at 9 to 12 MBq, iv after 2 hrs by PET analysis; format: ADME, organism-based; settings: in vivo; method in brief: as §1
[21] = system: Heart; experiment: Biodistribution in heart of C57BL/6J mouse harboring mouse B16-Bl6 cells at 9 to 12 MBq, iv after 2 hrs by PET analysis; format: ADME, organism-based; settings: in vivo; method in brief: as §1
[22] = system: Mus musculus; experiment: Biodistribution in eyes of C57BL/6J mouse harboring mouse B16-Bl6 cells at 9 to 12 MBq, iv after 1 hr by PET analysis; format: ADME, organism-based, Eye; settings: in vivo; method in brief: as §1

SMILES	Drug uptake [1]	Drug uptake [3]	Drug uptake [4]	Kp at 1 h [5]	Drug uptake [7]	Drug uptake [8]	Drug uptake [9]	Drug uptake [11]	Drug uptake [15]	Drug uptake [16]	Drug uptake [20]	Drug uptake [21]	Drug uptake [22]	further results
CCN(CCNC(=O)c1cnc2cc(I)ccc2n1)CCOCCOCCOCC[18F]	0.92 % ID/g	14.33 % ID/g	3.27 % ID/g	10.2	13.07 % ID/g	1.05 % ID/g	8.09 % ID/g	1.99 % ID/g	1.6 % ID/g	1.44 % ID/g	1.12 % ID/g	2.14 % ID/g	18.36 % ID/g	remaining at 1 h [2]: > 99%; remaining at 2 h [6]: > 99%; remaining at 2 h [10]: > 99%; remaining at 0.5 h [12]: > 99%; remaining at 1 h [13]: 8%; remaining at 1 h [14]: 0.1%; Stability [17]: Unstable; Stability [18]: Unstable; Stability [19]: Unstable
CCN(CCNC(=O)c1cnc2cc(I)ccc2n1)CCOCCOCCOCCOCCOCCOCCOCC[18F]	1.04 % ID/g	6.63 % ID/g	3.61 % ID/g	8.29	5.81 % ID/g	1.47 % ID/g	12.63 % ID/g	2.6 % ID/g	2.37 % ID/g	1.22 % ID/g	1.37 % ID/g	1.7 % ID/g	12.24 % ID/g	–
